Compound activity from PubChem BioAssay.
Shown are actives, neighbours in structure and some others; about 4.5% of the full set was active somewhere.
CHO parental Ca = ATP-evoked calcium signal inhibitors, parental CHO, primary screen, counter-screen for OX1R antagonist project, cell-based, fluorescence, Fluo-8 calcium dye; AID 463079, 2010; inhibition, % at 5.6 µM; 330,000 tested, 0.63% active; parental CHO-K1, ATP-induced calcium, Fluo-8 fluorescence;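 active means inhibition above that plate's mean sample inhibition plus 3 SD, cut at about 26% in these data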;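 further: 0% = ATP-challenged DMSO wells and 100% = DMSO wells without ATP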
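Material: Parental CHO cells | Reagent: ATP | Compound dosing: Single nominal dose of 5.6 µM per compound | Detection: Intracellular calcium via Fluo-8 no-wash fluorescent dye | Read-out: % inhibition of ATP-induced calcium mobilization | Benchmarks: Low control ATP plus DMSO, high control DMSO only | Replicates: Singlicate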
GPR7 antagonist = GPR7 receptor antagonists, primary screen, cell-based, fluorescence, single concentration; Neuropeptides B/W receptor type 1 (Homo sapiens), P48145; GPR7-expressing cells, fluorescence antagonist assay; inhibition, % at 4.4 µM; 290,000 tested, 1.1% active; AID 1861, 2009; in the data active means inhibition above about 16%, passing the limit was not always enough;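 further: cells stimulated with the agonist NPW; 0% = agonist with vehicle and 100% = vehicle without agonist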
OX1R antag-1 = antagonists of human orexin 1 receptor (OX1R); 330,000 tested, 1.8% active; OX1R-expressing cells, FRET antagonist read-out; Orexin/Hypocretin receptor type 1 (Homo sapiens), O43613; inhibition, % at 6.6 µM; in the data active means inhibition mostly above about 38%, no sharp cut-off; inactive means mostly below about 40%;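 further: 0% = agonist challenge alone and 100% = reference antagonist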
Target sequence (O43613 whole entry, looked up): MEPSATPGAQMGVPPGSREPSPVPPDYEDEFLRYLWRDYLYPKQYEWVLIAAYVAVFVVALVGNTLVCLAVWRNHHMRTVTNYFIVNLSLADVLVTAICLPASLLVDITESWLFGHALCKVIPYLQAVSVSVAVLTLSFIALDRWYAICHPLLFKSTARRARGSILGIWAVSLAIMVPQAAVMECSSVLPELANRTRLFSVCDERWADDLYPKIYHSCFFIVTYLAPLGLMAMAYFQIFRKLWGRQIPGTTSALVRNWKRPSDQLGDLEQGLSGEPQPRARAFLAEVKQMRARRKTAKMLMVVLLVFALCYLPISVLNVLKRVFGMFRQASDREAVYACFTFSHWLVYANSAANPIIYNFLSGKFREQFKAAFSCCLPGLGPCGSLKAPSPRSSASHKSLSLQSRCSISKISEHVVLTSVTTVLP
TAAR1 antag = human TAAR1 antagonists, primary screen, Fluo-8 calcium fluorescence, CHO RD-HGA16 cells. Trace amine-associated receptor 1 (Homo sapiens), Q96RJ0. antagonist. inhibition, % at 3 µM. 360,000 tested, 1.5% active. AID 624466, 2012;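 active means inhibition above a per-plate cutoff, the mean inhibition of test compounds on that plate plus 3 SD, cut at about 49% in these data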;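 further: 0% = DMSO plus EC80 beta-PEA response and 100% = DMSO alone without agonist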
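Test system – hTAAR1-expressing CHO RD-HGA16 cells, Gα16-coupled · Reagent – β-PEA at EC80 concentration, post-compound challenge · Compound dosing – 3 µM, single point · Timing – 140 s kinetic read after compound, 140 s after agonist · Detection – Fluo-8 intracellular calcium dye fluorescence, real-time kinetic reads · Control set – DMSO and EC80 PEA controls · Repeats – n of 1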
OX1R antag-2 = OX1R (HCRTR1) antagonists, primary screen, fluorescence, CHO/OX1R cells, Fluo-8 calcium, orexin A. inhibition, % at 5 µM. 330,000 tested, 0.43% active. Fluo-8 calcium fluorescence;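 active means inhibition above its plate's threshold, mean inhibition of all tested compounds on the plate plus 3 SD, cut at about 37% in these data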;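 further: 0% = orexin A challenge wells and 100% = SB-334867-A antagonist wells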
TAAR1 agonist = human TAAR1 agonists, primary screen, Fluo-8 calcium fluorescence, CHO RD-HGA16 cells; Trace amine-associated receptor 1 (Homo sapiens), Q96RJ0; vehicle wells 0%, saturating PEA agonist 100%; activation, % at 3 µM; 360,000 tested, 0.99% active;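 active means activation above the mean activation of all test compounds in the run plus 3 SD, cut at about 38% in these data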
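Benchmarks: low control DMSO, high control PEA (EC100); System: CHO RD-HGA16 cells carrying human TAAR1 plus Gα16; Detection: Fluo-8 fluorescence, 5 s baseline then 140 s kinetic read; Schedule: 17-24 h plating, Fluo-8 75 min 37 °C, 30 min RT; Read-out basis: % activation from peak over basal fluorescence ratio, DMSO-to-PEA scaled.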
* hit, by the source's call; x = no result given.

SMILES	CHO parental Ca	GPR7 antagonist	OX1R antag-1	TAAR1 antag	OX1R antag-2	TAAR1 agonist
NC(=O)c1ccsc1NC(=O)COC(=O)CSc1ccc(Cl)cc1	42*	-3	8	42	45*	13
Cc1ccccc1OCC(=O)Nc1ccc2c(c1)COC2=O	3	6	7	14	-25	8
COc1cccc(-c2cc(C(=O)Nc3ccc(OC)c(OC)c3)no2)c1	-17	-5	84*	16	20	13
CC1CCN(CCCOc2ccc(Br)cc2Cl)CC1	-12	7	9	2	-21	39*
CCCCCNC(=O)c1ccc2c(=O)[nH]c3c(C(=O)NCC4CCCO4)sc(=S)n3c2c1 (centres undefined)	2	-2	79*	-8	-27	13
Cc1ccc(C)c(N2CCN(C(=O)C3CCCN(S(=O)(=O)c4c(C)noc4C)C3)CC2)c1 (centres undefined)	-7	3	14	53*	-31	-1
COC(=O)C(Cc1ccc(O)cc1)NS(=O)(=O)Cc1ccccc1 (centres undefined)	x	x	x	-30	x	3
C/C(=N\NC(=O)c1nnn(-c2nonc2N)c1CN(C)c1ccccc1)c1ccccc1O	4	-11	55*	16	23	0
COc1ccc(Cl)cc1N(CC(=O)NCc1ccccn1)S(=O)(=O)c1ccc(C)cc1	x	x	x	-1	x	2
CCOc1ccccc1-c1cc(C(=O)Nc2ccc(C(=O)O)cc2)c2ccccc2n1	-10	-8	7	8	-23	2
c1ccc(-c2nc(NCc3cccnc3)c3ccccc3n2)cc1	-11	11	49*	x	9	x
COC(=O)c1sc(NC(=O)COc2cccc(C)c2)nc1C	-6	13	69*	-3	-13	-1
C[C@@H]1ON(C)[C@H]2C[C@H]3c4[nH]c5c(-c6ccc(C(F)(F)F)cc6)cccc5c4CCN3C(=O)[C@@H]12	x	x	x	-12	x	2
COc1cc(/C=C2\S/C(=N/S(=O)(=O)c3ccc(C)cc3)NC2=O)c([N+](=O)[O-])cc1OC	-5	-9	39*	-9	-13	6
COc1n[nH]c(C(=O)Nc2cc(Cl)ccc2Cl)c1[N+](=O)[O-]	-18	1	26	-23	-1	4
COc1ccc(NC(=O)C2(C)Cc3c(-c4ccc5c(c4)OCO5)ccnc3O2)cn1 (centres undefined)	x	x	x	-32	x	-2
CCc1ccc2oc(-c3cccc(NC(=O)c4cccnc4)c3)nc2c1	-16	-4	25	49*	-16	15
CSc1ccc(S(=O)(=O)NCC(=O)OCCOc2ccccc2)cc1[N+](=O)[O-]	21	x	54*	29	-13	8
COC(=O)c1cn(-c2nc3ccccc3s2)nn1	x	x	x	42	x	10
CCN(c1ccccc1)C1(O)C(=O)c2ccccc2C1=O	-2	20*	12	13	-14	3
Cc1cc(N2CCN(C(c3ccccc3)c3ccccc3)CC2)n2ncnc2n1	-7	-7	5	35	-23	21
Cc1ccc2cccc(OCc3cccc([N+](=O)[O-])c3)c2n1	-29	1	7	6	-27	17
COc1ccc(C(CNC(=O)c2ccc(-c3ccccc3Cl)o2)N2CCCC2)cc1 (centres undefined)	x	x	x	-11	x	42*
O=C(COc1ncnc2cc([N+](=O)[O-])ccc12)NC1CCCCC1	9	-2	56*	-14	-31	9
CCN(CC)C(=O)[C@H]1C[C@@H]2[C@H](C[C@@H](c3ccccc3)[C@H]1C)N(c1ccc(F)cc1)C(=O)N2C/C=C(\C)CCC=C(C)C	x	x	x	-15	x	-1
SMILES	CHO parental Ca	GPR7 antagonist	OX1R antag-1	TAAR1 antag	OX1R antag-2	TAAR1 agonist
Cc1nc(N2CCN(S(=O)(=O)c3cccs3)CC2)c2c(-c3ccccc3)c(C)sc2n1	x	x	x	25	x	2
COc1ccc([C@H]2CC(=O)C=C(c3cccc(C(C)C)c3)C2)cc1OC	24	x	6	66*	48*	5
COc1cccc(NC(=O)c2cccc(N3C(=O)C4C5C=CC(C5)C4C3=O)c2)c1 (centres undefined)	0	1	11	20	-1	6
C/C(=N\Nc1cccc2cccnc12)c1ccccn1	-6	-2	43*	-30	-9	-2
C/C=C(/C)C(=O)OC1c2c(ccc3ccc(=O)oc23)OC(C)(C)C1OC(C)=O (centres undefined)	14	1	22	48	8	46*
Cc1cc(C)c(S(=O)(=O)c2ccc(Cl)cc2)c(Cl)n1	-14	-14	9	-1	0	7
COc1ccc(NC(=O)Nc2nnc(-c3ccncc3)s2)cc1	9	-13	7	49*	-12	17
O=C(NCc1ccc(F)cc1)c1cccc2c1C(=O)c1ccc(Cl)cc1S2(=O)=O	x	x	x	0	x	9
CN(C)S(=O)(=O)c1ccc(-c2csc(N/N=C/c3ccc(O)cc3)n2)cc1	11	16	15	77*	18	27
CC(C)CNC(=S)N1CCN(c2nc(-c3ccc(Cl)cc3)cs2)CC1	39*	-7	34	34	-1	-2
COc1ccc(CNn2c(C)nc3ccccc3c2=O)cc1	-19	-3	18	28	7	6
O=C(Nc1ccc(/C=C/c2nc3ccccc3o2)cc1)c1c(F)cccc1F	-20	9	36	53*	-26	9
O=C(Cn1cnc2ccccc21)N/N=C/C(Br)=C/c1ccccc1	8	0	7	49*	11	15
O=C1C(Oc2ccccc2)C(c2cccs2)N1Cc1ccc2c(c1)OCO2 (centres undefined)	24	-11	11	36	43	14
Cc1cc2c(nc1C)CCCN2S(=O)(=O)c1c(C)noc1C	x	x	x	-13	x	2
Cn1cnnc1SCC(=O)Nc1ccc2nc(SCc3ccccc3Cl)sc2c1	-18	2	18	2	-23	18
CC(=O)Nc1cccc(NC(=O)CSc2nnc3ccc(-c4cccnc4)nn23)c1	5	x	75*	-8	-8	2
O=C(COc1ncnc2ccccc12)NC1CCCC1	-9	x	-1	-9	-8	-3
O=C(Nc1nnc(C2=COCCO2)o1)c1ccc([N+](=O)[O-])cc1	-8	-3	52*	-4	-8	0
Cc1ccc(CN2CC(N3CCC[C@@H]3C)CS2(=O)=O)cc1 (some centres undefined)	x	x	x	-9	x	1
COCCNC(=O)C(c1ccc(C)o1)N(Cc1ccc(F)cc1)C(=O)Cn1nnc2ccccc21 (centres undefined)	-31	-6	36	13	-30	4
O=C(CCl)Nc1c(C(=O)Nc2ccc3c(c2)OCCO3)oc2ccccc12	-16	1	68*	3	-6	-3
Nc1cc(Cl)ccc1C(=O)OCC(=O)N1CCCC1	-4	-8	-9	-12	-13	1
